Laboratory results from ChEMBL document CHEMBL1140290, “Synthesis and evaluation of (17alpha,20Z)-21-(4-substituted-phenyl)-19-norpregna-1,3,5(10),20-tetraene-3,17beta-diols as ligands for the estrogen receptor-alpha hormone binding domain: comparison with 20E-isomers” (J Med Chem, 2005).

Assays:
[1] = molecular target: T1, Estrogen receptor (Homo sapiens) (UniProt P03372); assay: Relative binding affinity of Z isomers to human ERalpha-HBD at 4C compared to [3H]estradiol
T1 sequence (whole entry): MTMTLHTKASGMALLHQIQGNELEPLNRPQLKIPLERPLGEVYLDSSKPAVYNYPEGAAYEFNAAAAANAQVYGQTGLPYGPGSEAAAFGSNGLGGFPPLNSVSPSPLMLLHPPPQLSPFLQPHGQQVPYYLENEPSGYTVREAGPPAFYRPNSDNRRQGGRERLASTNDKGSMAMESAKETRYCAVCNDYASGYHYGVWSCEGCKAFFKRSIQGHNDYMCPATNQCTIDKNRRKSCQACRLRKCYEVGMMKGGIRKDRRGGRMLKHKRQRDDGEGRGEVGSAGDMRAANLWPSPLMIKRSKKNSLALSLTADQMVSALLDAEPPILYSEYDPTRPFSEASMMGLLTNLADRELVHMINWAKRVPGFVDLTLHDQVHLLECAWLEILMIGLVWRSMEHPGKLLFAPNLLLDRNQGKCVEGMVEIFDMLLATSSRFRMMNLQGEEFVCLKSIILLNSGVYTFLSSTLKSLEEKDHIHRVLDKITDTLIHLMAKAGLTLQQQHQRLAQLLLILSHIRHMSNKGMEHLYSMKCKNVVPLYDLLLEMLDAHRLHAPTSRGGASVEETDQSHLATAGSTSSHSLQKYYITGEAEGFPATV
Procedure, shortened: (§1)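 ERα-HBD (33 kDa) expressed in BL21 cells, induced with 0.6 mM IPTG for 3 h at room temperature. Lysed by sonication in Tris/NaCl/EDTA/DTT/1 M urea buffer, pH 7.4, clarified at 30000g, and diluted to 50 nM ER. […] Bound and free separated with dextran-coated charcoal. RBA = 100×[E]/[C], from 50% inhibition on a best-fit curve.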

[2] = molecular target: T1, Estrogen receptor (Homo sapiens); assay: Relative binding affinity of E isomers to human ERalpha-HBD at 25 degree C compared to [3H]estradiol
[3] = molecular target: T1, Estrogen receptor (Homo sapiens); assay: Relative binding affinity of Z isomers to human ERalpha-HBD at 25 degree C compared to [3H]estradiol; procedure, shortened: as §1
[4] = molecular target: T1, Estrogen receptor (Homo sapiens); assay: Relative binding affinity of E isomers to human ERalpha-HBD at 4C compared to [3H]-estradiol
[5] = molecular target: T2, Estrogen receptor (Rattus norvegicus) (UniProt P06211+Q62986); assay: Effective dose of E-isomer in rat uterotrophic growth assay compared to 10 nmol estradiol; format: functional
[6] = molecular target: T2, Estrogen receptor (Rattus norvegicus); assay: Effective dose of Z-isomer in rat uterotrophic growth assay compared to 10 nmol estradiol; format: functional

SMILES | RBA [1] [%] | RBA [2] [%] | RBA [3] [%] | RBA [4] [%] | ED50 [5] [nmol] | ED50 [6] [nmol]
C[C@]12CC[C@@H]3c4ccc(O)cc4CC[C@H]3[C@@H]1CC[C@@]2(O)/C=C\c1ccccc1 | 57 | 9 | 66 | 16 | – | –
CC(=O)c1ccc(/C=C\[C@]2(O)CC[C@H]3[C@@H]4CCc5cc(O)ccc5[C@H]4CC[C@@]32C)cc1 | 22 | 60 | 29 | 53 | – | –
C[C@]12CC[C@@H]3c4ccc(O)cc4CC[C@H]3[C@@H]1CC[C@@]2(O)/C=C\c1ccc(C#N)cc1 | 20 | 27 | 12 | 9 | – | –
Cc1ccc(/C=C\[C@]2(O)CC[C@H]3[C@@H]4CCc5cc(O)ccc5[C@H]4CC[C@@]32C)cc1 | 10 | 18 | 9 | 10 | 5.5 | 4.2
COc1ccc(/C=C\[C@]2(O)CC[C@H]3[C@@H]4CCc5cc(O)ccc5[C@H]4CC[C@@]32C)cc1 | 20 | 32 | 39 | 36 | – | –
C[C@]12CC[C@@H]3c4ccc(O)cc4CC[C@H]3[C@@H]1CC[C@@]2(O)/C=C\c1ccc(C(F)(F)F)cc1 | 5 | 8 | 9 | 5 | 10.6 | 1.1

Second part, the molecule after the results:

RBA [1] [%] | RBA [2] [%] | RBA [3] [%] | RBA [4] [%] | ED50 [5] [nmol] | ED50 [6] [nmol] | SMILES
22 | – | 26 | – | – | – | C[C@]12CC[C@@H]3c4ccc(O)cc4CC[C@H]3[C@@H]1CC[C@@]2(O)/C=C\c1ccc(N)cc1
43 | 22 | 44 | 24 | 72 | 2.3 | C[C@]12CC[C@@H]3c4ccc(O)cc4CC[C@H]3[C@@H]1CC[C@@]2(O)/C=C\c1ccc(F)cc1
12 | 25 | 25 | 21 | – | – | C[C@]12CC[C@@H]3c4ccc(O)cc4CC[C@H]3[C@@H]1CC[C@@]2(O)/C=C\c1ccc(O)cc1
